Screening results deposited in PubChem BioAssay by Johns Hopkins Ion Channel Center.
MrgX1 ag = human MrgX1 receptor agonism, primary screen; Q96LB2; MrgX1-HEK293 cells, Fluo-4 calcium fluorescence, agonist mode; hits give high values; B-score at 10 µM; hit rate 0.44% among 310,000;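 active = calcium response B-score plate-corrected fluorescence ratio at least 3 library SD, with starting fluorescence B-score inside 5 SD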
Target sequence (Q96LB2 whole entry, looked up): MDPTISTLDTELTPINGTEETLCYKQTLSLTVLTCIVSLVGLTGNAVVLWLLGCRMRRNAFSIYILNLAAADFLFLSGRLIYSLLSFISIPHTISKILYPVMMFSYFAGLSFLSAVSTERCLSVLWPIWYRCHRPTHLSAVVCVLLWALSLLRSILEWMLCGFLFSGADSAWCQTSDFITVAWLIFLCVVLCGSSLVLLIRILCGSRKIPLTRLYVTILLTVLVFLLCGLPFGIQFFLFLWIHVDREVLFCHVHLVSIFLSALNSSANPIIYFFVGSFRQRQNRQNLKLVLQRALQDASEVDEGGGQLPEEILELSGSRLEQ
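Material: MrgX1-expressing HEK293 cells / Dosing: compound as first of three additions / Incubation: overnight seeding, then 1 h dark dye loading / Signal: Fluo-4 NW calcium fluorescence / Evaluation: B-scored fluorescence response ratio / Benchmarks: positive and negative control wells on each plate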
RGS4 inh = human RGS4 inhibition | P49798 | HEK293 M3R/RGS4 inducible, Fluo-4 calcium flux; hits give high values; triggered by carbachol at its EC20 | B-score at 10 µM | hit rate 0.45% among 310,000 | AID 463165;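 active = B-score, a plate-corrected calcium signal, over three deviations above library mean, with baseline fluorescence within five deviations of library mean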;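 also: RGS4 expression induced by doxycycline in cells with stable M3 receptor; B-score is computed from the integrated fluorescence ratio over baseline after carbachol; higher B-score means a larger calcium signal and so more RGS4 inhibition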
RGS4 pot = potentiators or activators of RGS4 | HEK293 M3R/inducible RGS4, carbachol calcium flux Fluo4; hits give low values | B-score at 10 µM | hit rate 0.92% among 310,000;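 active = B-score of the integrated calcium signal more than 4 SD below the library mean, with starting fluorescence not abnormally high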;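 also: negative B-score means reduced calcium response which marks RGS4 activation or potentiation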
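System: HEK293 FlpIn-TREx cells, stable M3R, doxycycline-inducible RGS4. Timing: overnight RGS4 induction, 30 min dye load 37 °C, 20 min compound RT. Also added: carbachol, ECmax concentration. Measured by: Fluo4 fluorescence kinetic imaging of calcium. Evaluation: integrated calcium ratio converted to B score.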
MrgX1 antagonist = blocks BAM8-22 activation of human MrgX1 receptor. Q96LB2. B-score at 10 µM. MRGX1-HEK293 calcium flux, Fluo-4, BAM8-22 antagonism; hits give low values. AID 588676. hit rate 1.3% among 310,000;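 active = calcium-response B-score plate-corrected more than 3 library SD below zero, starting fluorescence within 5 deviations, no agonist response on first addition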;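 also: peak minus trough fluorescence over baseline after final BAM8-22 challenge near maximal dose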
MrgX1 PAM = allosterically activates human MrgX1 receptor signaling; B-score at 10 µM; hit rate 0.63% among 310,000; MrgX1-HEK293, Fluo-4 calcium flux, FDSS; hits give high values;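 active = plate-corrected calcium response at least 3 library SD above typical, normal starting fluorescence, not activating the receptor alone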;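 also: compound read alongside a low EC10 to EC30 dose of BAM8-22 agonist; peak minus trough fluorescence over baseline measured at the second addition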
RGS4 inh valid = validation of RGS4 inhibitors. shares compounds with RGS4 inh. HEK293 M3R/RGS4, carbachol calcium Fluo-4 fluorescence; carbachol added at its EC20; 0 = buffer wells, 100 = carbachol control. calcium response, % at 10 µM. hit rate 65% among 1,700. AID 492999;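 active = duplicate-averaged calcium response above the buffer-only control mean plus 5 SD of those controls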;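 also: integrated fluorescence ratio F max minus min over baseline F0; higher response in RGS4-induced cells means RGS4 inhibition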
RGS4 uninduced = non-induced cell nonspecific activity of RGS4 inhibitors; shares compounds with RGS4 inh; HEK293 M3R non-induced, carbachol calcium Fluo-4; submaximal (EC20) carbachol stimulus; buffer wells 0%, carbachol control wells 100%; hit rate 20% among 1,900; activity (percent), % at 10 µM; call rule not given here;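 also: RGS4 induction absent so cells express M3R without RGS4; higher means more calcium signal and flags a non-specific hit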
M3R basal Ca ctr = signal in non-induced cells without carbachol, RGS4 inhibitor counter-screen; shares compounds with RGS4 inh; HEK293 M3R/RGS4 non-induced, Fluo-4 calcium, no carbachol; normalised: buffer wells 0%, carbachol wells 100%; calcium response (agonist-mode artifact), % at 10 µM; hit rate 22% among 1,900; AID 493001;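 active = duplicate-averaged calcium rise in uninduced cells above buffer wells' mean plus 5 SD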
Active calls of the source: *. Rows were chosen to be rich in hits. Some 3.5% of all compounds tested hit in one or more screens of this group.

COc1ccc(C(=O)c2sc(Nc3ccccc3)nc2N)cc1 was read as MrgX1 ag inactive, RGS4 inh inactive, RGS4 pot inactive, MrgX1 antagonist inactive, MrgX1 PAM inactive, RGS4 inh valid inactive, RGS4 uninduced inactive and M3R basal Ca ctr inactive.
COc1ccc(C)cc1S(=O)(=O)NCC(c1ccc2c(c1)OCO2)N1CCN(C)CC1 (stereo not given) was read as MrgX1 ag inactive, RGS4 inh inactive, RGS4 pot inactive, MrgX1 antagonist inactive and MrgX1 PAM inactive.
N#CCSc1nc(N)c(C#N)c(C2CCCCC2)c1C#N was read as MrgX1 ag inactive, RGS4 inh 5.1*, RGS4 pot inactive, MrgX1 antagonist inactive, MrgX1 PAM inactive, RGS4 inh valid 16%*, RGS4 uninduced 50%* and M3R basal Ca ctr inactive.
Screening Cc1ccccc1OCc1nnc(SCC(=O)Nc2ccc3c(c2)oc2ccccc23)n1C returned MrgX1 ag inactive, RGS4 inh 5.1*, RGS4 pot inactive, MrgX1 antagonist inactive, MrgX1 PAM inactive, RGS4 inh valid 14%*, RGS4 uninduced inactive and M3R basal Ca ctr inactive.
For Cc1cc2cc(C)c(NCCNC(=O)c3cccc(F)c3)nc2cc1C the results were MrgX1 ag inactive, RGS4 inh 5.3*, RGS4 pot inactive, MrgX1 antagonist inactive, MrgX1 PAM inactive, RGS4 inh valid inactive, RGS4 uninduced inactive and M3R basal Ca ctr inactive.
CCN(C(=O)CCS(=O)(=O)c1cccc2nonc12)c1ccc(F)cc1 was read as MrgX1 ag inactive, RGS4 inh inactive, RGS4 pot inactive, MrgX1 antagonist inactive and MrgX1 PAM inactive.
For Cc1c(Cl)cccc1NC(=O)CNC(=O)c1ccccc1F the results were MrgX1 ag inactive, RGS4 inh inactive, RGS4 pot inactive, MrgX1 antagonist inactive and MrgX1 PAM inactive.
For CCOC(=O)N1CCN(S(=O)(=O)c2ccc(C(=O)N(CCCN(C)C)c3nc4c(C)c(C)ccc4s3)cc2)CC1 the results were MrgX1 ag inactive, RGS4 inh inactive, RGS4 pot inactive, MrgX1 antagonist inactive and MrgX1 PAM inactive.
`CCOc1ccc(CCNC(=O)Cn2ncn3nc(-c4ccc(OC)cc4)cc3c2=O)cc1OCC` gave MrgX1 ag inactive, RGS4 inh inactive, RGS4 pot inactive, MrgX1 antagonist inactive and MrgX1 PAM inactive.
Screening Cc1ccc(C2CC(c3cccs3)=NN2S(=O)(=O)c2ccc(C)cc2)cc1 (stereo not given) returned MrgX1 ag inactive, RGS4 inh inactive, RGS4 pot inactive, MrgX1 antagonist inactive, MrgX1 PAM inactive, RGS4 uninduced inactive and M3R basal Ca ctr 32%*.
`O=c1[nH][nH]c(-c2ccccc2O)c1C(C[N+](=O)[O-])c1ccc(Cl)cc1Cl` (stereo not given) gave MrgX1 ag inactive, RGS4 inh 6.2*, RGS4 pot inactive, MrgX1 antagonist inactive, MrgX1 PAM inactive, RGS4 inh valid inactive, RGS4 uninduced inactive and M3R basal Ca ctr inactive.
`O=C(O)CCCN1C(=O)/C(=C\c2ccc(-c3nc4ccccc4s3)o2)SC1=S` gave MrgX1 ag inactive, RGS4 inh 21*, RGS4 pot -7.9*, MrgX1 antagonist -8*, MrgX1 PAM inactive, RGS4 inh valid 14%*, RGS4 uninduced inactive and M3R basal Ca ctr 126%*.
